Data from ChEMBL document CHEMBL4321807, “Cyanine-Gemcitabine Conjugates as Targeted Theranostic Agents for Glioblastoma Tumor Cells” (J Med Chem, 2019).
Blank lines part the entries; values can stand above or below the compound they belong to. Calls of active or inactive are those of the source. The rule behind the calls is not given here.

Experiments:
U-87 MG [1] = assay: Cytotoxicity against human U87 cells assessed as reduction in cell viability at 0.001 to 10 uM incubated for 72 hrs by AlamarBlue assay; format: functional, cell-based; details: U-87MG ATCC
Procedure, shortened: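 U87 cells, grown in DMEM/F12 with 10% FBS, seeded at 5000/well and left overnight. Compounds added in protein-free hybridoma medium (PFHM II) to final 0.001–10 μM and incubated 72 h at 37 °C. Viability read by AlamarBlue, 2 h, fluorescence Ex/Em 560/590 nm. IC50 taken relative to the lowest concentration beyond which no further cell death occurs.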

[2] = Drug localization in mitochondria of human U87 cells at 20 uM incubated for 45 mins by Mitotracker staining-based confocal fluorescence microscopy; format: ADME; details: u-87mg atcc, 0.75 h
Procedure, shortened: (§1)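 U87 cells seeded at 10 000/well in imaging chambers and left overnight. Exposed to 20 μM compound in FluoroBrite DMEM for 45 min at 37 °C, then washed with HBSS. Stained 15 min with LysoTracker (1:10 000) or MitoTracker (1:15 000), plus NucBlue nuclear stain. Imaged live by confocal microscopy at 60×, dye excited at 633 nm. Colocalization scored by Pearson's correlation coefficient.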

[3] = Drug localization in lysosome of human U87 cells at 20 uM incubated for 45 mins by Lysotracker staining-based confocal fluorescence microscopy; format: ADME; details: u-87mg atcc, 0.75 h; procedure, shortened: as §1
U-87 MG [4] = assay: Cytotoxicity against human U87 cells assessed as reduction in cell viability incubated for 72 hrs by AlamarBlue assay; format: functional, cell-based, U-87MG ATCC
[5] = Half life in mouse serum; format: ADME, cell-free
[6] = Drug uptake in kidney of Fox1nu mouse xenografted with luciferase and RFP reporter expressing human U87 cells at 10 mg/kg, iv measured after 2 days post drug administration by fluorescence imaging analysis; format: ADME, organism-based, U-87MG ATCC; details: in vivo, 48 h
Procedure, shortened: (§2)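 Xenograft mice carried subcutaneous U87-RFP-LUC flank tumors. Each received 10 mg/kg by retro-orbital i.v. injection in vehicle (2% DMSO, 9% ethanol, 9% BSA in PBS). Whole-body NIR fluorescence (ex 745/em 840 nm, radiant efficiency) imaged on IVIS under isoflurane at set times after injection. For organ signal, tumor and organs were dissected and imaged ex vivo.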

[7] = Drug uptake in kidney of Fox1nu mouse xenografted with luciferase and RFP reporter expressing human U87 cells at 10 mg/kg, iv measured after 2 hrs post drug administration by fluorescence imaging analysis; format: ADME, organism-based, U-87MG ATCC; details: in vivo; procedure, shortened: as §2
LN-18 = assay: Cytotoxicity against human LN18 cells assessed as reduction in cell viability at 0.0001 to 10 uM incubated for 72 hrs by AlamarBlue assay; format: functional, cell-based
Procedure, shortened: (§3)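 LN18 and LN229 cells in DMEM with 5% FBS; HEK293 in DMEM/F12 with 10% FBS. Seeded at 2500/well and left overnight. Compounds added in PFHM II to final 0.0001–10 μM for 72 h. Viability by AlamarBlue, fluorescence Ex/Em 560/590 nm.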

[8] = Drug uptake in Fox1nu mouse xenografted with luciferase and RFP reporter expressing human U87 cells assessed as decrease in drug residual at 10 mg/kg, iv measured at 144 hrs post drug administration by fluorescence imaging analysis relative to control; format: ADME, organism-based; details: in vivo; procedure, shortened: as §2
[9] = Toxicity in […] mouse xenografted with luciferase and RFP reporter expressing human U87 cells assessed as effect on body weight at 10 mg/kg, iv administered at day 4 and day 8 post inoculation and six injections weekly measured after 5 weeks; format: organism-based; details: in vivo, 840 h
[10] = Drug uptake in small intestine of Fox1nu mouse xenografted with luciferase and RFP reporter expressing human U87 cells assessed as decrease in drug residual at 10 mg/kg, iv measured after 2 hrs post drug administration by fluorescence imaging analysis; format: ADME, organism-based, U-87MG ATCC; details: in vivo; procedure, shortened: as §2
[11] = Drug uptake in Fox1nu mouse xenografted with luciferase and RFP reporter expressing human U87 cells assessed as increase in fluorescence signal in at retro-orbital vein at 10 mg/kg, iv measured after 30 mins post drug administration by fluorescence imaging analysis; format: ADME, organism-based; details: in vivo, 0.5 h; procedure, shortened: as §2
[12] = Drug uptake in liver of Fox1nu mouse xenografted with luciferase and RFP reporter expressing human U87 cells at 10 mg/kg, iv measured after 2 days post drug administration by fluorescence imaging analysis; format: ADME, organism-based, U-87MG ATCC; details: in vivo, 48 h; procedure, shortened: as §2
[13] = Drug uptake in lung of Fox1nu mouse xenografted with luciferase and RFP reporter expressing human U87 cells at 10 mg/kg, iv measured after 2 hrs post drug administration by fluorescence imaging analysis; format: ADME, organism-based, U-87MG ATCC; details: in vivo; procedure, shortened: as §2
[14] = Drug uptake in large intestine of Fox1nu mouse xenografted with luciferase and RFP reporter expressing human U87 cells at 10 mg/kg, iv measured after 2 hrs post drug administration by fluorescence imaging analysis; format: ADME, organism-based, U-87MG ATCC; details: in vivo; procedure, shortened: as §2
[15] = Time taken for drug metabolism in mouse serum at 50 uM by HPLC analysis; format: ADME, cell-free
Procedure, shortened: (§4)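 Compound at 50 μM in commercial mouse serum at 37 °C. Followed by C4 HPLC with 780 nm absorbance; the metabolite was identified by MS and by coelution with a synthesized standard. Variant conditions: protease/phosphatase inhibitor cocktail premixed at 10% in serum, or incubation at low temperature.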

[16] = Drug uptake in liver of Fox1nu mouse xenografted with luciferase and RFP reporter expressing human U87 cells at 10 mg/kg, iv measured after 2 hrs post drug administration by fluorescence imaging analysis; format: ADME, organism-based, U-87MG ATCC; details: in vivo; procedure, shortened: as §2
[17] = Drug uptake in Fox1nu mouse xenografted with luciferase and RFP reporter expressing human U87 cells assessed as increase in fluorescence signal in tumor at 10 mg/kg, iv measured after 30 mins post drug administration by fluorescence imaging analysis; format: ADME, organism-based; details: in vivo, 0.5 h; procedure, shortened: as §2
[18] = Drug metabolism in mouse serum assessed as 2-((E)-2-((E)-2-((2-Carboxyethyl)thio)-3-(2-((E)-1-(5-carboxypentyl)-3,3-dimethylindolin-2-ylidene)ethylidene)cyclohex-1-en-1-yl)vinyl)-1-(5-carboxypentyl)-3,3-dimethyl-3H-indol-1-ium chloride formation at 50 uM in presence of protease and phosphatase by HPLC analysis; format: ADME, cell-free; procedure, shortened: as §4
HEK293 = assay: Cytotoxicity against human HEK293 cells assessed as reduction in cell viability at 0.0001 to 10 uM incubated for 72 hrs by AlamarBlue assay; format: cell-based; details: hek293, 72 h; procedure, shortened: as §3
U-87 MG [19] = assay: Antitumor activity against luciferase and RFP reporter expressing human U87 cells xenografted in Fox1nu mouse assessed as decrease in tumor burden at 10 mg/kg, iv administered at day 4 and day 8 post inoculation and six injections weekly measured after 5 weeks by bioluminescence imaging analysis; format: functional, organism-based; details: U-87MG ATCC
[20] = Half life in mouse serum at 50 uM incubated for 360 mins by HPLC analysis; format: ADME, cell-free; procedure, shortened: as §4
[21] = Drug uptake in Fox1nu mouse xenografted with luciferase and RFP reporter expressing human U87 cells assessed as increase in fluorescence signal in liver at 10 mg/kg, iv measured after 30 mins post drug administration by fluorescence imaging analysis; format: ADME, organism-based; details: in vivo, 0.5 h; procedure, shortened: as §2
[22] = Drug uptake in Fox1nu mouse xenografted with luciferase and RFP reporter expressing human U87 cells assessed as decrease in drug residual at 10 mg/kg, iv measured […] post drug administration by fluorescence imaging analysis relative to control; format: ADME, organism-based; details: in vivo, 48 h, in the assay text read “48 hrs” for “24 hrs”; procedure, shortened: as §2
[23] = Drug uptake in tumor of Fox1nu mouse xenografted with luciferase and RFP reporter expressing human U87 cells at 10 mg/kg, iv measured after 2 hrs post drug administration by fluorescence imaging analysis; format: ADME, organism-based, Neoplasm, U-87MG ATCC; details: in vivo; procedure, shortened: as §2
LN-229 = assay: Cytotoxicity against human LN229 cells assessed as reduction in cell viability at 0.0001 to 10 uM incubated for 72 hrs by AlamarBlue assay; format: functional, cell-based; procedure, shortened: as §3
[24] = Drug metabolism in mouse serum assessed as 2-((E)-2-((E)-2-((2-Carboxyethyl)thio)-3-(2-((E)-1-(5-carboxypentyl)-3,3-dimethylindolin-2-ylidene)ethylidene)cyclohex-1-en-1-yl)vinyl)-1-(5-carboxypentyl)-3,3-dimethyl-3H-indol-1-ium chloride formation at 50 uM by HPLC analysis; format: ADME, cell-free; procedure, shortened: as §4
[25] = Half life of compound in human U87 tumor homogenate at 50 uM measured upto 72 hrs by HPLC analysis; format: ADME, U-87MG ATCC
Procedure, shortened: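 Tumor homogenate prepared from U87 xenograft tissue in RIPA buffer (on ice), clarified by centrifugation and 0.2 μm filtration. Compound at 50 μM incubated at 37 °C for up to 72 h. Samples run on analytical C4 HPLC (5–90% MeCN gradient, 0.1% TFA) with 780 nm absorbance. Peak area normalized over time.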

[26] = Drug metabolism in mouse serum assessed as 2-((E)-2-((E)-2-((2-Carboxyethyl)thio)-3-(2-((E)-1-(5-carboxypentyl)-3,3-dimethylindolin-2-ylidene)ethylidene)cyclohex-1-en-1-yl)vinyl)-1-(5-carboxypentyl)-3,3-dimethyl-3H-indol-1-ium chloride formation at low temperature at 50 uM by HPLC analysis; format: ADME, cell-free; procedure, shortened: as §4
[27] = Drug uptake in tumor of Fox1nu mouse xenografted with luciferase and RFP reporter expressing human U87 cells at 10 mg/kg, iv measured after 2 days post drug administration by fluorescence imaging analysis; format: ADME, organism-based, Neoplasm, U-87MG ATCC; details: in vivo, 48 h; procedure, shortened: as §2

Drug uptake [2]: Active
half-life [5]: 0.6 h
Drug uptake [3]: Active
SMILES: CC1(C)C(/C=C/C2=C(Cl)C(=C/C=C3/N(CCCCCC(=O)O)c4ccccc4C3(C)C)/CCC2)=[N+](CCCCCC(=O)O)c2ccccc21.[Cl-]

Drug uptake [6]: Active
Drug uptake [7]: Active
fold change (FC) [8]: 100
Drug uptake [10]: Active
Drug uptake [11]: Active
Drug uptake [12]: Active
Drug uptake [2]: Active
Drug uptake [13]: Active
Drug uptake [14]: Active
Time [15]: 3 h
Drug uptake [16]: Active
Drug uptake [17]: Active
Drug metabolism [18]: Metabolite_Notdetected
half-life at 50 µM [20]: 1 h
Drug uptake [21]: Active
fold change (FC) [22]: 10
Drug uptake [23]: Active
Drug metabolism [24]: Metabolite_Detected
Drug uptake [3]: Active
half-life at 50 µM [25]: 60 h
Drug metabolism [26]: Metabolite_Notdetected
Drug uptake [27]: Active
SMILES: CC1(C)C(/C=C/C2=C(SCCC(=O)Nc3ccn([C@@H]4O[C@H](CO)[C@@H](O)C4(F)F)c(=O)n3)C(=C/C=C3/N(CCCCCC(=O)O)c4ccccc4C3(C)C)/CCC2)=[N+](CCCCCC(=O)O)c2ccccc21.[Cl-]
Activity (LN-18): Active
Activity [9]: Non-Toxic
IC50 (U-87 MG [4]): 20.9 nM
Activity (HEK293): Toxic
Activity (U-87 MG [19]): Active
Activity (LN-229): Active

The next lines start with the compound.

SMILES: CC1(C)C(/C=C/C2=C(SCCC(=O)Nc3ccn([C@H]4C[C@H](O)[C@@H](CO)O4)c(=O)n3)C(=C/C=C3/N(CCCCS(=O)(=O)O)c4ccccc4C3(C)C)/CCC2)=[N+](CCCCS(=O)(=O)O)c2ccccc21
Activity (U-87 MG [1]): Active

SMILES: CC1(C)C(/C=C/C2=C(Cl)C(=C/C=C3/N(CCCCS(=O)(=O)O)c4ccccc4C3(C)C)/CCC2)=[N+](CCCCS(=O)(=O)O)c2ccccc21.[Cl-]
Drug uptake [2]: Active
Drug uptake [3]: Active

SMILES: CCCN1/C(=C/C=C2\CCCC(/C=C/C3=[N+](CCC)c4ccccc4C3(C)C)=C2SCCC(=O)Nc2ccn([C@H]3C[C@H](O)[C@@H](CO)O3)c(=O)n2)C(C)(C)c2ccccc21
IC50 (U-87 MG [4]): 3400 nM

SMILES: CCCN1/C(=C/C=C2\CCCC(/C=C/C3=[N+](CCC)c4ccccc4C3(C)C)=C2SCCC(=O)Nc2ccn([C@@H]3O[C@H](CO)[C@@H](O)C3(F)F)c(=O)n2)C(C)(C)c2ccccc21.[Cl-]
Drug uptake [2]: Active
Drug uptake [3]: Active
